In ChEMBL document CHEMBL4118213, “Drug efficacy of novel 3-O-methoxy-4-halo disubstituted 5,7-dimethoxy chromans; evaluated via DNA gyrase inhibition, bacterial cell wall lesion and antibacterial prospective” (Bioorg Med Chem, 2018):
In brackets after ≈: the same amount, converted by molar mass. Activity calls are given as the source filed them. The rule behind the calls is not given here.

Assays:
[1] = molecular target: DNA gyrase (Staphylococcus aureus) (UniProt P0A0K8+P20831); assay: Inhibition of Staphylococcus aureus DNA gyrase assessed as reduction in relaxation of pBR322 DNA at 1.5 ug by […] analysis relative to control; format: protein-complex assay
In short: (§1)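 pBR322 DNA incubated with S. aureus DNA gyrase with or without compound (1.5 µg) and novobiocin as positive control. Products resolved by gel electrophoresis. IC50 from the dose–response curve; mean of duplicate or triplicate measurements.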

Pseudomonas aeruginosa = assay: Antibacterial activity against Pseudomonas aeruginosa MTCC 424; format: functional
In short: (§2)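 MIC determined against six bacterial strains over a range of concentrations, with 1% DMSO as the untreated control and novobiocin as the standard. Values are averages of n = 5.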

Erythrocyte [2] = assay: Hemolytic activity in human RBC assessed as membrane mortification by absorbance method; format: ADME, cell-based
In short: (§3)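 Human red blood cell membrane stabilization tested at various concentrations (n = 4) in 96-well format, with distilled water taken as 100% hemolysis. Absorbance read-out; IC50 taken from the percentage inhibition versus concentration curve.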

DNA gyrase = DNA gyrase (Staphylococcus aureus, UniProt P0A0K8+P20831); assay: Inhibition of Staphylococcus aureus DNA gyrase assessed as reduction in relaxation of pBR322 DNA by […] analysis; format: protein-complex assay; in short: as §1
Erythrocyte [3] = assay: Hemolytic activity in human RBC assessed as membrane mortification by measuring […] stabilization by absorbance method relative to control; format: ADME, cell-based; parameters: concentration or dose not given beside the values; in short: as §3
[4] = test system: Corynebacterium diphtheriae; assay: Antibacterial activity against Corynebacterium diphtheriae MTCC 116 assessed as cell wall degradation by measuring dead cells measured every 30 mins up to 180 mins by microscopic method; format: functional, organism-based
In short: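 C. diphtheriae was grown overnight in Loeffler medium and examined after treatment. Dead cells/cell debris were estimated every 30 min until whole-culture death. Total and dead cell stains were applied for 1 h in the dark at room temperature, then fluorescence was read at Ex 490/Em 525 and Ex 536/Em 617 nm, in triplicate.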

Erythrocyte [5] = assay: Hemolytic activity in human RBC assessed as mean absorbance (reference value: 0.1868 +/- 0.033); format: ADME, cell-based; in short: as §3
Staphylococcus aureus = assay: Antibacterial activity against Staphylococcus aureus MTCC 96; format: functional; in short: as §2
Klebsiella pneumoniae = assay: Antibacterial activity against Klebsiella pneumoniae MTCC 530; format: functional; in short: as §2
Escherichia coli = assay: Antibacterial activity against Escherichia coli MTCC 443; format: functional; in short: as §2
[6] = test system: Corynebacterium diphtheriae; assay: Antibacterial activity against Corynebacterium diphtheriae MTCC 116; format: functional; in short: as §2
Streptococcus pyogenes = assay: Antibacterial activity against Streptococcus pyogenes MTCC 442; format: functional; in short: as §2
MCF7 = assay: Cytotoxicity against human MCF7 cells after 8 hrs by MTT assay; format: cell-based; conditions: for Activity: human, mcf7, 8 h
In short: (§4)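 MTT assay on MCF-7 and MCF-10 cells (n = 4), with DMSO as control and doxorubicin as standard. Viability was read at several times after treatment and calculated as mean OD/control OD × 100%.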

[7] = Cytotoxicity against human MCF7 cells assessed as cell viability after 6 hrs by MTT assay relative to control; format: cell-based; parameters: concentration or dose not given beside the values; conditions: read-out: Activity; in short: as §4
MCF10 = assay: Cytotoxicity against human MCF10 cells after 8 hrs by MTT assay; format: cell-based; conditions: mcf10, 8 h; in short: as §4
[8] = Cytotoxicity against human MCF7 cells assessed as cell viability after 4 hrs by MTT assay relative to control; format: cell-based; parameters: concentration or dose not given beside the values; conditions: read-out: Activity; in short: as §4

inhibition [1] [%] | MIC (Pseudomonas aeruginosa) [µg/mL] | IC50 (DNA gyrase) [nM] | MIC (Staphylococcus aureus) [µg/mL] | MIC (Klebsiella pneumoniae) [µg/mL] | MIC (Escherichia coli) [µg/mL] | MIC [6] [µg/mL] | MIC (Streptococcus pyogenes) [µg/mL] | SMILES | IC50 (Erythrocyte [2]) [µg/mL] | Activity (Erythrocyte [3]) [%] | Activity [4] | Activity (Erythrocyte [5]) | IC50 (MCF7; Homo sapiens, MCF7, 8 h) [nM] | viability at 6 h [7] [%] | Activity (MCF10) | viability at 4 h [8] [%] | Activity (MCF7)
78 to 94 | 1.67 (≈ 6.32 µM) | 1.86 to 24 | 1 (≈ 3.78 µM) | 2.24 (≈ 8.48 µM) | 0.99 (≈ 3.75 µM) | 1.02 (≈ 3.86 µM) | 3.12 (≈ 11.8 µM) | COc1cc2c(c(O)c1C(C)=O)C(=O)CC(C)(C)O2 | 1.24 (≈ 4.69 µM) | 80.65 | Active | 0.3841 |  |  |  |  | 
78 to 94 | 4.52 (≈ 15.3 µM) | 10 | 0.92 (≈ 3.1 µM) | 2.18 (≈ 7.36 µM) | 2.24 (≈ 7.56 µM) | 0.99 (≈ 3.34 µM) | 2.85 (≈ 9.62 µM) | COc1cc(OC)c2c(c1C(C)=O)OC(C)(C)[C@H](O)[C@@H]2O | 0.88 (≈ 2.97 µM) | 85.31 | Active | 0.3888 |  | 16 | Non-Toxic | 20 | Dose-dependent effect
90 | 0.87 (≈ 2.76 µM) | 3.5 | 0.08 (≈ 0.254 µM) | 0.72 (≈ 2.29 µM) | 0.68 (≈ 2.16 µM) | 0.68 (≈ 2.16 µM) | 0.87 (≈ 2.76 µM) | COc1cc(O)c2c(c1C(C)=O)OC(C)(C)C(OC)C2Cl (configuration not stated) | 0.0102 (≈ 0.0324 µM) | 93.25 | Active | 0.4242 |  | 16 | Non-Toxic | 20 | Dose-dependent effect
78 to 94 | 3.01 (≈ 10.2 µM) | 1.86 to 24 | 1.54 (≈ 5.2 µM) | 3.88 (≈ 13.1 µM) | 4.1 (≈ 13.8 µM) | 1.28 (≈ 4.32 µM) | 5.02 (≈ 16.9 µM) | COc1cc2c(c(OC)c1C(C)=O)[C@H](O)[C@H](O)C(C)(C)O2 | 1 (≈ 3.38 µM) | 80.88 | Active | 0.3611 |  |  |  |  | 
78 to 94 | 1.02 (≈ 4.11 µM) | 7.5 | 0.1 (≈ 0.403 µM) | 0.9 (≈ 3.62 µM) | 0.88 (≈ 3.54 µM) | 0.82 (≈ 3.3 µM) | 1 (≈ 4.03 µM) | COc1cc(O)c2c(c1C(C)=O)OC(C)(C)C=C2 | 0.0182 (≈ 0.0733 µM) | 90.45 | Active | 0.4624 |  | 16 | Non-Toxic | 20 | Dose-dependent effect
78 to 94 |  | 1.86 to 24 |  |  |  |  |  | COc1cc(OC)c2c(c1C(C)=O)OC(C)(C)C(O)C2Br (configuration not stated) |  |  |  |  |  |  |  |  | 

The next lines start with the compound.

SMILES | inhibition [1] [%] | MIC (Pseudomonas aeruginosa) [µg/mL] | IC50 (DNA gyrase) [nM] | MIC (Staphylococcus aureus) [µg/mL] | MIC (Klebsiella pneumoniae) [µg/mL] | MIC (Escherichia coli) [µg/mL] | MIC [6] [µg/mL] | MIC (Streptococcus pyogenes) [µg/mL] | IC50 (Erythrocyte [2]) [µg/mL] | Activity (Erythrocyte [3]) [%] | Activity [4] | Activity (Erythrocyte [5]) | IC50 (MCF7; Homo sapiens, MCF7, 8 h) [nM] | viability at 6 h [7] [%] | Activity (MCF10) | viability at 4 h [8] [%] | Activity (MCF7)
COc1cc(OC)c2c(c1C(C)=O)OC(C)(C)[C@@H](O)[C@H]2O | 78 to 94 | 1.01 (≈ 3.41 µM) | 1.86 to 24 | 0.64 (≈ 2.16 µM) | 0.92 (≈ 3.1 µM) | 0.84 (≈ 2.83 µM) | 0.9 (≈ 3.04 µM) | 1.02 (≈ 3.44 µM) | 0.0094 (≈ 0.0317 µM) | 88.52 | Active | 0.4046 |  |  |  |  | 
COc1cc(OC)c2c(c1C(C)=O)OC(C)(C)C(OC)C2Cl (configuration not stated) | 78 to 94 | 1.02 (≈ 3.1 µM) | 1.86 to 24 | 0.18 (≈ 0.547 µM) | 0.96 (≈ 2.92 µM) | 1 (≈ 3.04 µM) | 0.21 (≈ 0.639 µM) | 1.07 (≈ 3.25 µM) | 0.222 (≈ 0.676 µM) | 86.37 | Active | 0.3659 |  |  |  |  | 
COc1cc(OS(=O)(=O)C(F)(F)F)c2c(c1C(C)=O)OC(C)(C)C=C2 | 94 | 0.84 (≈ 2.21 µM) | 2.5 | 0.02 (≈ 0.0526 µM) | 0.64 (≈ 1.68 µM) | 0.64 (≈ 1.68 µM) | 0.04 (≈ 0.105 µM) | 0.83 (≈ 2.18 µM) | 0.0012 (≈ 0.00316 µM) | 98.84 | Active | 0.4852 | 10 | 16 | Non-Toxic | 20 | 
COc1c(Br)c(OC)c(C(C)=O)c2c1C=CC(C)(C)O2 | 78 to 94 | 3.12 (≈ 9.14 µM) | 1.86 to 24 | 0.99 (≈ 2.9 µM) | 1.99 (≈ 5.83 µM) | 2.13 (≈ 6.24 µM) | 1.08 (≈ 3.17 µM) | 2.04 (≈ 5.98 µM) | 0.124 (≈ 0.364 µM) | 86.16 | Active | 0.3634 |  |  |  |  | 
COc1cc(OC)c2c(c1C(C)=O)OC(C)(C)C(OC)C2F (configuration not stated) | 78 to 94 | 0.94 (≈ 3.01 µM) | 9.5 | 0.16 (≈ 0.512 µM) | 0.76 (≈ 2.43 µM) | 0.92 (≈ 2.95 µM) | 0.92 (≈ 2.95 µM) | 0.94 (≈ 3.01 µM) | 0.0922 (≈ 0.295 µM) | 85.15 | Active | 0.3947 |  | 16 | Non-Toxic | 20 | Dose-dependent effect
CO[C@@H]1[C@@H](OC(=O)c2ccc(C)[nH]2)[C@@H](O)[C@H](Oc2ccc3c(O)c(NC(=O)c4ccc(O)c(CC=C(C)C)c4)c(=O)oc3c2Cl)OC1(C)C | 86 |  |  |  |  |  |  |  |  |  |  |  |  |  |  |  | 
COc1ccc2c(c1)c(CC(=O)O)c(C)n2C(=O)c1ccc(Cl)cc1 [INDOMETHACIN] |  |  |  |  |  |  |  |  | 0.086 (≈ 0.24 µM) | 85.64 |  | 0.3834 |  |  |  |  | 
CO[C@@H]1[C@@H](OC(N)=O)[C@@H](O)[C@H](Oc2ccc3c(O)c(NC(=O)c4ccc(O)c(CC=C(C)C)c4)c(=O)oc3c2C)OC1(C)C [NOVOBIOCIN] |  | 1.75 to 100 (≈ 2.86 to 163 µM) |  | 0.78 to 0.92 (≈ 1.27 to 1.5 µM) | 0.5 to 0.75 (≈ 0.816 to 1.22 µM) | 4.94 to 5 (≈ 8.06 to 8.16 µM) | 1.32 (≈ 2.15 µM) | 3.24 (≈ 5.29 µM) |  |  |  |  |  |  |  |  | 
